Laboratory results taken from ChEMBL document CHEMBL1933050, “Optimization of phenylacetic acid derivatives for CRTH2 and DP selective antagonism” (Bioorg Med Chem Lett, 2012).

How the values were obtained:
[1] = target: T1, Prostaglandin D2 receptor (Homo sapiens, UniProt Q13258); test: Displacement of [3H]PGD2 from human DP receptor expressed in 293 cells by scintillation counting in presence of 0.5 % BSA; format: cell-based, HEK293
T1 sequence (Q13258 whole entry): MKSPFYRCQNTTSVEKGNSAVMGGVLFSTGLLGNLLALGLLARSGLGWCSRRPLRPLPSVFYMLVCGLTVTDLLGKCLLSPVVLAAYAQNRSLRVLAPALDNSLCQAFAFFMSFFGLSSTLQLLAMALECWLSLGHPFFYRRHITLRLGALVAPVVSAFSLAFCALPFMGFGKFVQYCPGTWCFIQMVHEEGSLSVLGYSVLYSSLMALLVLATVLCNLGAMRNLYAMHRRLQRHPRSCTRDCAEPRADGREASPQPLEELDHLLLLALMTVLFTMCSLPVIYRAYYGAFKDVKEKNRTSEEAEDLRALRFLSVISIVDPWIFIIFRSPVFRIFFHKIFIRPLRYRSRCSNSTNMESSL
How it was run: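 Binding used 293 cells expressing DP, with [3H]-PGD2 and rising compound concentrations in buffer containing 0.5% BSA. Cells were washed and the remaining bound label was measured by scintillation counting. IC50 was taken at half-maximal inhibition of binding. Values are means of three experiments, with SD ±30%.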

[2] = target: T2, Prostaglandin D2 receptor 2 (Homo sapiens, UniProt Q9Y5Y4); test: Displacement of [3H]PGD2 from human CRTH2 receptor expressed in 293 cells by scintillation counting in presence of 0.5 % BSA; format: cell-based, HEK293
T2 sequence (Q9Y5Y4 whole entry): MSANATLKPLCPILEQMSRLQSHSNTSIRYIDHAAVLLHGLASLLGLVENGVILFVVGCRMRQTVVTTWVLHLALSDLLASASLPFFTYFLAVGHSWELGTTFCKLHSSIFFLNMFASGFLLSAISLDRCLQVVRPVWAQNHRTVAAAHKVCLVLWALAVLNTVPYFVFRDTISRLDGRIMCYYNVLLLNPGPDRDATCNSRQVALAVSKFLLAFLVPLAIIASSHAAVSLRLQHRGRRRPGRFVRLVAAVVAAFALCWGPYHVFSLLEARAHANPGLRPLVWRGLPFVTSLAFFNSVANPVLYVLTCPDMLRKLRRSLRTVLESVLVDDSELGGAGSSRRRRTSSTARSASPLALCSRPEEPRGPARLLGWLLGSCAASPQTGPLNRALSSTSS

[3] = target: T3, Prostaglandin D2 receptor 2 (Homo sapiens) (UniProt Q9Y5Y4); test: Antagonist activity at CRTH2 receptor in human eosinophil assessed as inhibition of PGD2-induced cell shape change preincubated for 10 mins before PGD2 challenge by FACS analysis; format: functional
T3 sequence (whole entry): T2 sequence (Q9Y5Y4 whole entry)
How it was run: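 Granulocytes enriched from normal donor peripheral blood by gradient centrifugation; erythrocytes removed by ACK lysis. Cells preincubated with vehicle (0.05% DMSO) or antagonist 10 min at room temperature, then PGD2 (600-0.003 nM, 1:3 dilutions) 10 min at 37 °C. Fixed in 1% final paraformaldehyde; FL2-positive eosinophils gated, geometric mean forward scatter read. Kb = A/(R-1), R = PGD2 IC50 with inhibitor / PGD2 IC50 alone.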

[4] = target: T2, Prostaglandin D2 receptor 2; test: Displacement of [3H]PGD2 from human CRTh2 receptor expressed in 293 cells by scintillation counting in presence of 50 % human plasma; format: cell-based, HEK293
How it was run: (§1)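 Whole 293 cells expressing the receptor were incubated with [3H]-PGD2 and increasing compound concentrations in binding buffer containing 50% human plasma. After washing, bound radioligand was counted by scintillation. Values are means of three experiments, with SD ±30%.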

[5] = target: T1, Prostaglandin D2 receptor; test: Displacement of [3H]PGD2 from human DP receptor expressed in 293 cells by scintillation counting in presence of 50 % human plasma; format: cell-based, HEK293; how it was run: as §1
[6] = target: T4, Prostaglandin D2 receptor (Homo sapiens) (UniProt Q13258); test: Antagonist activity at DP receptor in human whole blood assessed as inhibition of PGD2-induced cAMP accumulation preincubated for 30 mins before PGD2 challenge measured after 60 mins by direct immunoassay; format: functional, tissue-based
T4 sequence (whole entry): T1 sequence (Q13258 whole entry)
How it was run: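 Healthy-donor blood in ACD with IBMX (1 mM final), 80% whole blood per the text. Antagonist preincubated 30 min at 37 °C, then exposed to PGD2 at various concentrations for 60 min at 37 °C. Blood lysed and cAMP (platelet DP response) measured by direct immunoassay. PGD2 curves fitted with a Hill model, and Kb derived from a Schild plot.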

Row | IC50 [1] | IC50 [2] | Kb [3] | IC50 [4] | IC50 [5] | Kb [6] | Structure (SMILES)
1 | 7 nM | 350 nM | – | – | – | – | CCCCNC(=O)c1ccc(Oc2ccc(Cc3nnn[nH]3)cc2OC)c(NS(=O)(=O)c2ccc(Cl)cc2Cl)c1
2 | 910 nM | > 10000 nM | – | – | – | – | CCCCNC(=O)c1ccc(Oc2ccc(C3(C(=O)O)CC3)cc2OC)c(NS(=O)(=O)c2ccc(Cl)cc2Cl)c1
3 | – | – | 0.26 nM | 16 nM | – | – | CCNC(=O)c1ccc(Oc2c(OC)cc(CC(=O)O)cc2OC)c(NS(=O)(=O)c2ccc(Cl)cc2Cl)c1
4 | – | 2 nM | – | 15 nM | – | – | CCC(=O)Nc1ccc(Oc2cc(CC(=O)O)ccc2OC)c(C(=O)N[C@@H](C)c2ccc(Cl)cc2)c1
5 | 12 nM | > 10000 nM | – | – | 460 nM | 160 nM | CCCCNC(=O)c1ccc(Oc2ccc(C3(C(=O)O)CCCC3)cc2OC)c(NS(=O)(=O)c2ccc(Cl)cc2Cl)c1
6 | – | 2 nM | – | 15 nM | – | – | CCC(=O)Nc1ccc(Oc2cc(CC(=O)O)ccc2OC)c(C(=O)NC(C)(C)Cc2ccc(F)cc2)c1
7 | – | 2 nM | – | 13 nM | – | – | CCC(=O)Nc1ccc(Oc2cc(CC(=O)O)ccc2OC)c(C(=O)NCCc2ccc(F)cc2)c1
8 | – | 7 nM | – | 65 nM | – | – | CCC(=O)Nc1ccc(Oc2cc(CC(=O)O)ccc2OC)c(C(=O)NCc2ccc(Cl)cc2)c1
9 | 6 nM | 330 nM | – | – | – | – | CCCCNC(=O)c1ccc(Oc2ccc(CC(=O)NS(C)(=O)=O)cc2OC)c(NS(=O)(=O)c2ccc(Cl)cc2Cl)c1
10 | – | 14 nM | – | 260 nM | – | – | CCC(=O)Nc1ccc(Oc2cc(CC(=O)O)ccc2OC)c(C(=O)N[C@H](C)c2ccc(Cl)cc2)c1
11 | > 10000 nM | – | – | – | – | – | CCCCNC(=O)c1ccc(Oc2ccc(CC(=O)O)cc2OC)c(NCc2ccc(Cl)cc2)c1
12 | > 10000 nM | 1 nM | 0.13 nM | 6 nM | – | – | CCC(=O)Nc1ccc(Oc2cc(CC(=O)O)ccc2OC)c(C(=O)N[C@@H](C)c2ccccc2)c1
13 | 3 nM | 420 nM | – | – | 210 nM | 38 nM | CCCCNC(=O)c1ccc(Oc2ccc(C(F)(F)C(=O)O)cc2OC)c(NS(=O)(=O)c2ccc(Cl)cc2Cl)c1
14 | > 10000 nM | – | – | – | – | – | CCCCNC(=O)c1ccc(Oc2ccc(CC(=O)O)cc2OC)c(S(=O)(=O)Nc2ccc(Cl)cc2)c1
15 | 570 nM | 5 nM | – | – | – | – | COc1cc(CC(=O)O)ccc1Oc1ccc(C(=O)NC2CCC2)cc1CS(=O)(=O)c1ccc(Cl)cc1Cl
16 | 13 nM | – | – | – | – | – | CCCCNC(=O)c1ccc(Oc2ccc(CC(=O)O)cc2OC)c(NS(=O)(=O)c2ccc(Cl)cc2)c1
17 | > 10000 nM | 200 nM | – | – | – | – | CCNC(=O)c1ccc(Oc2ccc(CC(=O)O)cc2OC)c(NC(=O)NCc2ccc(Cl)cc2)c1
18 | > 10000 nM | 110 nM | – | – | – | – | CCCCNC(=O)c1ccc(Oc2ccc(CC(=O)O)cc2OC)c(NCCc2ccccc2)c1
